ChEMBL document CHEMBL1687813 (Antimicrob Agents Chemother, 2010)
Converted amounts (≈) assume the structure as drawn. The source made the active and inactive calls. The rule behind the calls is not given here.

Experiments:
[1] = biological target: T1, PYRAZINAMIDASE/NICOTINAMIDAS PNCA (PZase) (Mycobacterium tuberculosis) (UniProt Q50575); assay: Activity of PncA in Mycobacterium tuberculosis H37Ra assessed as compound turnover per ml of microbial cells after 30 mins by […] analysis
T1 sequence (whole entry): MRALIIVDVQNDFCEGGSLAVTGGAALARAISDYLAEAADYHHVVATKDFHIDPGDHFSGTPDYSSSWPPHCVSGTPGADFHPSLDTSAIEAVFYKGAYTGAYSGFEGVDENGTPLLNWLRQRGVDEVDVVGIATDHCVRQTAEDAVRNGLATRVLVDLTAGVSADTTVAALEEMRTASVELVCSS
Procedure, shortened: (§1)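 Whole-cell colorimetric amidase assay: log-phase cells were pelleted and resuspended in sterile water with 0.05% tyloxapol. Substrate (PZA or 5-Cl PZA) was added to 2 mM at 37°C with shaking and sampled at intervals. Clarified aliquots received ferrous ammonium sulfate (20 mM final), stood 30 min at 4°C, were re-spun, and were read at OD468. Extinction coefficients were 0.68 (PA) and 0.47 (5-Cl PA) per mM. Activity is nmol/min per ml of cells (OD600).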

[2] = biological target: T2, Nicotinamidase/pyrazinamidase (Mycolicibacterium smegmatis) (UniProt Q9ZHK8); assay: Activity of PzaA in Mycobacterium smegmatis mc2155 assessed as compound turnover per ml of microbial cells after 30 mins by […] analysis
T2 sequence (whole entry): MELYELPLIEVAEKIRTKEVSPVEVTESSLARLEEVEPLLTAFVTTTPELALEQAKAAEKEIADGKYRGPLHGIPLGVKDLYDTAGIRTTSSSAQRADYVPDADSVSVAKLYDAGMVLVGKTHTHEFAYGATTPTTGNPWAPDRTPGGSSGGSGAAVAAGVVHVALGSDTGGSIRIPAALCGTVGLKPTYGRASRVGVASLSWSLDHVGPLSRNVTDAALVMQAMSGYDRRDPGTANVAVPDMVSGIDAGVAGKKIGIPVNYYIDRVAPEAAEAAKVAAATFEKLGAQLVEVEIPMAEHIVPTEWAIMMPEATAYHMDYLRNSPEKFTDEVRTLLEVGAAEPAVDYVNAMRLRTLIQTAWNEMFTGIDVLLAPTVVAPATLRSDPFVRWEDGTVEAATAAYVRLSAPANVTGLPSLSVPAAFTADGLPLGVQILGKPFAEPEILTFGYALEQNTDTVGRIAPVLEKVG

[3] = biological target: T2, Nicotinamidase/pyrazinamidase (Mycolicibacterium smegmatis); assay: Activity of PzaA in Mycobacterium smegmatis mc22612 assessed as compound turnover per ml of microbial cells after 30 mins by […] analysis
[4] = biological target: T2, Nicotinamidase/pyrazinamidase (Mycolicibacterium smegmatis); assay: Activity of PzaA in Mycobacterium smegmatis mc27031 assessed as compound turnover per ml of microbial cells after 30 mins by […] analysis; procedure, shortened: as §1
[5] = biological target: T2, Nicotinamidase/pyrazinamidase (Mycolicibacterium smegmatis); assay: Activity of PzaA in Mycobacterium smegmatis mc27032 assessed as compound turnover per ml of microbial cells after 30 mins by […] analysis; procedure, shortened: as §1
[6] = biological target: T2, Nicotinamidase/pyrazinamidase (Mycolicibacterium smegmatis); assay: Activity of PzaA in Mycobacterium smegmatis mc27034 assessed as compound turnover per ml of microbial cells after 30 mins by […] analysis; procedure, shortened: as §1
[7] = biological target: T2, Nicotinamidase/pyrazinamidase (Mycolicibacterium smegmatis); assay: Activity of PzaA in Mycobacterium smegmatis mc27035 assessed as compound turnover per ml of microbial cells after 30 mins by […] analysis; procedure, shortened: as §1
[8] = biological target: T2, Nicotinamidase/pyrazinamidase (Mycolicibacterium smegmatis); assay: Activity of PzaA in Mycobacterium smegmatis mc27036 assessed as compound turnover per ml of microbial cells after 30 mins by […] analysis; procedure, shortened: as §1
[9] = biological target: T2, Nicotinamidase/pyrazinamidase (Mycolicibacterium smegmatis); assay: Activity of PzaA in Mycobacterium smegmatis mc27037 assessed as compound turnover per ml of microbial cells after 30 mins by […] analysis; procedure, shortened: as §1
[10] = biological target: T2, Nicotinamidase/pyrazinamidase (Mycolicibacterium smegmatis); assay: Activity of PzaA in Mycobacterium smegmatis mc27038 assessed as compound turnover per ml of microbial cells after 30 mins by […] analysis; procedure, shortened: as §1
[11] = system: Mycolicibacterium smegmatis; assay: Antimicrobial activity against Mycobacterium smegmatis mc2155 after 48 hrs by broth microdilution method; type: functional; conditions: mc2155, 48 h
[12] = system: Mycolicibacterium smegmatis; assay: Antimicrobial activity against 5-Cl PZA-resistant Mycobacterium smegmatis mc22612after 48 hrs by broth microdilution method; type: functional; conditions: mc22612, 48 h
[13] = system: Mycolicibacterium smegmatis; assay: Antimicrobial activity against Mycobacterium smegmatis mc27031 harboring MSMEG_1088::magellan4 after 48 hrs by broth microdilution method; type: functional; conditions: mc27031, 48 h
Procedure, shortened: (§2)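 Broth MIC: exponentially growing cells were diluted to 10^6 CFU/ml in supplemented 7H9 across a range of PZA or 5-Cl PZA concentrations. Medium was adjusted to pH 5.2 where indicated. Cultures were incubated 2 days at 37°C. The MIC is the lowest concentration preventing visible growth. Plasmid-borne amidases were induced with 50 ng/ml anhydrotetracycline.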

[14] = system: Mycolicibacterium smegmatis; assay: Antimicrobial activity against Mycobacterium smegmatis mc27032 harboring deltaMSMEG_1088 from Mycobacterium smegmatis mc2155 after 48 hrs by broth microdilution method; type: functional; conditions: mc27032, 48 h; procedure, shortened: as §2
[15] = system: Mycolicibacterium smegmatis; assay: Antimicrobial activity against Mycobacterium smegmatis mc27034 harboring deltaMSMEG_1090 from Mycobacterium smegmatis mc27031 after 48 hrs by broth microdilution method; type: functional; conditions: mc27034, 48 h; procedure, shortened: as §2
[16] = system: Mycolicibacterium smegmatis; assay: Antimicrobial activity against Mycobacterium smegmatis mc27035 harboring deltaMSMEG_1090 from Mycobacterium smegmatis mc2155 after 48 hrs by broth microdilution method; type: functional; conditions: mc27035, 48 h; procedure, shortened: as §2
[17] = system: Mycolicibacterium smegmatis; assay: Antimicrobial activity against Mycobacterium smegmatis mc27036 harboring deltaMSMEG_1090 from Mycobacterium smegmatis mc22612 after 48 hrs by broth microdilution method; type: functional; conditions: mc27036, 48 h; procedure, shortened: as §2
[18] = system: Mycolicibacterium smegmatis; assay: Antimicrobial activity against 5-Cl-PZA-resistant Mycobacterium smegmatis mc27037 after 48 hrs by broth microdilution method; type: functional; conditions: mc27037, 48 h; procedure, shortened: as §2
[19] = system: Mycolicibacterium smegmatis; assay: Antimicrobial activity against Mycobacterium smegmatis mc27038 harboring attBL5::Ptc::pzaAMsmeg from Mycobacterium smegmatis mc2155 after 48 hrs by broth microdilution method; type: functional; conditions: mc27038, 48 h; procedure, shortened: as §2
[20] = system: Mycobacterium tuberculosis; assay: Antimicrobial activity against Mycobacterium tuberculosis H37Ra after 11 days by broth microdilution method at pH 6; type: functional; conditions: 264 h
Procedure, shortened: (§3)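 Tubercle bacilli were diluted to 10^6 CFU/ml in supplemented 7H9 containing graded PZA or 5-Cl PZA, at pH 6.0 or neutral pH 6.8. Cultures were incubated 11 days at 37°C. The MIC is the lowest concentration blocking visible growth. Integrated amidase constructs were induced with 50 ng/ml anhydrotetracycline.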

[21] = system: Mycobacterium tuberculosis; assay: Antimicrobial activity against Mycobacterium tuberculosis H37Ra after 11 days by broth microdilution method at pH 6.8; type: functional; conditions: 264 h; procedure, shortened: as §3
[22] = system: Mycolicibacterium smegmatis; assay: Inhibition of Fatty acid synthase type 1 in Mycobacterium smegmatis mc27031 at 1500 ug/ml after 2 hrs by HPLC
[23] = system: Mycolicibacterium smegmatis; assay: Inhibition of Fatty acid synthase type 1 in Mycobacterium smegmatis mc2155 at 250 ug/ml after 2 hrs by HPLC
[24] = system: Mycolicibacterium smegmatis; assay: Inhibition of Fatty acid synthase type 1 in Mycobacterium smegmatis mc2155 at 2.5 mg/ml after 2 hrs by HPLC
Procedure, shortened: (§4)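 FAS I activity: mid-log cells (OD600 0.5) were resuspended to OD600 0.2 in 7H9 with 0.2% dextrose and 0.05% tyloxapol, pH 5.1, plus 2.5 mg/ml PZA, for 2 h at 37°C. They were pulsed with [1-14C]acetate (1 μCi/ml) for a further 2 h. Lipids were extracted, saponified, and derivatized to p-bromophenacyl esters. 14C-palmitate was quantified by reverse-phase HPLC.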

[25] = system: Mycolicibacterium smegmatis; assay: Inhibition of Fatty acid synthase type 1 in Mycobacterium smegmatis mc27031 at 2.5 mg/ml after 2 hrs by HPLC; procedure, shortened: as §4

Row | SMILES | Activity [1] [nmol/min] | Activity [2] [nmol/min] | Activity [3] [nmol/min] | Activity [4] [nmol/min] | Activity [5] [nmol/min] | Activity [6] [nmol/min] | Activity [7] [nmol/min] | Activity [8] [nmol/min] | Activity [9] [nmol/min] | Activity [10] [nmol/min] | MIC [11] [µg/mL] | MIC [12] [µg/mL] | MIC [13] [µg/mL] | MIC [14] [µg/mL] | MIC [15] [µg/mL] | MIC [16] [µg/mL] | MIC [17] [µg/mL] | MIC [18] [µg/mL] | MIC [19] [µg/mL] | MIC [20] [µg/mL] | further results
1 | NC(=O)c1cnc(Cl)cn1 | 0.15 | 0.85 | 32 | 100 | 65 | 1.2 | 0.95 | 1.2 | 100 | 34 | 25 (≈ 159 µM) | 125 (≈ 793 µM) | 125 (≈ 793 µM) | 125 (≈ 793 µM) | 25 (≈ 159 µM) | 25 (≈ 159 µM) | 25 (≈ 159 µM) | 125 (≈ 793 µM) | 125 (≈ 793 µM) | 25 (≈ 159 µM) | MIC [21]: 200 µg/mL (≈ 1270 µM); Activity [22]: Active; Activity [23]: Active
2 | NC(=O)c1cnccn1 [PYRAZINAMIDE] | 0.23 | 0.85 | 32 | 100 | 65 | 1.2 | 0.95 | 1.2 | 100 | 34 | > 4000 | > 4000 | 150 (≈ 1220 µM) | 150 (≈ 1220 µM) | > 4000 | > 4000 | > 4000 | 150 (≈ 1220 µM) | > 4000 | > 1000 | inhibition [24]: Active; MIC [21]: 62.5 µg/mL (≈ 508 µM); inhibition [25]: inactive
